We go through seven compounds from PMC3483595 (ChemMedChem, 2012).

In brackets after ≈: the same amount, converted by molar mass. Several values for one entry are separate records, joined by “and”; a condition that tells them apart may be missing. Identical values can stand only once. Like-named read-outs stand apart in the source and are kept apart here.

For experiment [1], the system named is SecA-dependent protein translocation. Particulars: read-out: IC50, in vitro protein translocation; cited from earlier work.
The target in the next experiment is EcN68 SecA ATPase (Escherichia coli, UniProt P10408). In words: biochemical. The class given is biochemical.
Experiment [2] has as its target T1, EcSecA translocation ATPase (Escherichia coli, UniProt P10408). As to conditions: read-out: IC50, translocation ATPase of SecA; cited from earlier work.
The test system of experiment [3] is B. subtilis 168. The experiment can be described thus: Bactericidal effect assay. The class given is cell-based. Particulars: 100 µM, one-hour treatment, exponential-phase cells. In a few lines:
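Exponential-phase cultures (OD600 0.5) in LB with 0.2% glucose were exposed to test compound, with water as the control, for 1 h at 37°C. Cultures were serially diluted and spread on LB plates. Surviving CFU were counted after overnight growth at 37°C, and the effect was expressed as the drop in log CFU. At least triplicate; standard error of the mean.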

Experiment [4] deals with E. coli NR698. In words: Liquid culture growth assay. In kind it is cell-based. Particulars: 50 µM, data not shown.
Another experiment relates to SecA ATPase. In words: Kinetic experiments versus ATP. As to conditions: low ATP concentrations, data not shown. The class given is biochemical.
A further experiment addresses BsSecA intrinsic ATPase (Bacillus subtilis, UniProt P28366). In words: Intrinsic ATPase assay of full-length BsSecA. The class given is biochemical. As to conditions: read-out: IC50, BsSecA intrinsic ATPase; full-length B. subtilis SecA. In short, it runs like this: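 Full-length B. subtilis SecA was overexpressed from pT7div and purified, then used at 1.5 µg per 50 µL reaction in solution without membranes. Phosphate release was read at 660 nm and expressed as % remaining activity versus control; at least triplicate.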

The target of the next experiment is F1F0-ATPase (Escherichia coli, UniProt P0ABB0+P0ABB4). The experiment can be described thus: F1F0-proton ATPase activity assay. The class given is biochemical. Particulars: read-out: IC50, F1F0-ATPase; E. coli F1F0-proton ATPase in liposomes. In short, it runs like this:
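F1F0-ATPase from E. coli KY7485 membranes was partially purified by sucrose gradient and reconstituted into liposomes by dialysis. Released phosphate was read photometrically at 660 nm. Activity was expressed as % of the no-inhibitor control; at least triplicate.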

Experiment [5] deals with B. subtilis 168. In words: Plate assay of bacterial growth. As to conditions: for MIC, B. subtilis 168: plate assay, overnight incubation. The class given is cell-based. In short, it runs like this: (§1)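 Exponential-phase cells (OD600 0.5) were mixed into LB with 0.2% glucose and 0.75% soft agar and poured as a lawn. Test compound (1 µL; water- or DMSO-dissolved) was spotted on the set surface and plates were incubated overnight at 37°C. The MIC was the concentration giving a clear growth-inhibition zone relative to the surrounding lawn.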

The test system of experiment [6] is E. coli NR698. In words: Bactericidal effect assay. The class given is cell-based. As to conditions: 100 µM, one-hour treatment, exponential-phase cells.
In experiment [7] the test system is SecA-dependent protein translocation. In words: SecA-dependent in vitro translocation of proOmpA into membrane vesicles. Particulars: read-out: IC50, in vitro translocation of proOmpA into membrane vesicles; 35S-labeled proOmpA. The class given is biochemical, E. coli.
Experiment [8] deals with E. coli NR698. In words: Plate assay of bacterial growth. As to conditions: for MIC, E. coli NR698: plate assay, leaky mutant, overnight incubation. In kind it is cell-based.
A further experiment deals with E. coli MC4100. The experiment can be described thus: Plate assay of bacterial growth. As to conditions: wild-type, overnight incubation. The class given is cell-based. In a few lines:
as §1

Experiment [9] concerns the target T1, EcSecA translocation ATPase. The experiment can be described thus: Translocation ATPase assay of SecA with membrane and proOmpA. In kind it is biochemical. As to conditions: read-out: IC50, EcSecA translocation ATPase. In short, it runs like this: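 Purified full-length E. coli SecA (1.5 µg per 50 µL) was combined with 3 µg urea-washed BA13 membrane plus 1 µg purified proOmpA precursor. Reaction: 1.2 mM ATP, ovalbumin, Tris-HCl pH 7.6, KCl, NH4Cl, Mg(OAc)2, DTT, 40°C within the linear range. Released phosphate was read at 660 nm and expressed as % remaining activity versus control; at least triplicate.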

The target in a further experiment is EcSecA membrane ATPase (Escherichia coli, UniProt P10408). The experiment can be described thus: Membrane ATPase assay of SecA with urea-washed BA13 membrane. As to conditions: read-out: IC50, EcSecA membrane ATPase. The class given is biochemical. In short, it runs like this:
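Purified full-length E. coli SecA (1.5 µg per 50 µL) was combined with 3 µg urea-washed membrane from E. coli BA13 (MC4100 secA13(am) supF(ts)). Phosphate was read at 660 nm and expressed as % of the no-inhibitor control; at least triplicate.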

The conditions of experiment [10]: cited from earlier work.

T1 sequence (P10408 whole entry): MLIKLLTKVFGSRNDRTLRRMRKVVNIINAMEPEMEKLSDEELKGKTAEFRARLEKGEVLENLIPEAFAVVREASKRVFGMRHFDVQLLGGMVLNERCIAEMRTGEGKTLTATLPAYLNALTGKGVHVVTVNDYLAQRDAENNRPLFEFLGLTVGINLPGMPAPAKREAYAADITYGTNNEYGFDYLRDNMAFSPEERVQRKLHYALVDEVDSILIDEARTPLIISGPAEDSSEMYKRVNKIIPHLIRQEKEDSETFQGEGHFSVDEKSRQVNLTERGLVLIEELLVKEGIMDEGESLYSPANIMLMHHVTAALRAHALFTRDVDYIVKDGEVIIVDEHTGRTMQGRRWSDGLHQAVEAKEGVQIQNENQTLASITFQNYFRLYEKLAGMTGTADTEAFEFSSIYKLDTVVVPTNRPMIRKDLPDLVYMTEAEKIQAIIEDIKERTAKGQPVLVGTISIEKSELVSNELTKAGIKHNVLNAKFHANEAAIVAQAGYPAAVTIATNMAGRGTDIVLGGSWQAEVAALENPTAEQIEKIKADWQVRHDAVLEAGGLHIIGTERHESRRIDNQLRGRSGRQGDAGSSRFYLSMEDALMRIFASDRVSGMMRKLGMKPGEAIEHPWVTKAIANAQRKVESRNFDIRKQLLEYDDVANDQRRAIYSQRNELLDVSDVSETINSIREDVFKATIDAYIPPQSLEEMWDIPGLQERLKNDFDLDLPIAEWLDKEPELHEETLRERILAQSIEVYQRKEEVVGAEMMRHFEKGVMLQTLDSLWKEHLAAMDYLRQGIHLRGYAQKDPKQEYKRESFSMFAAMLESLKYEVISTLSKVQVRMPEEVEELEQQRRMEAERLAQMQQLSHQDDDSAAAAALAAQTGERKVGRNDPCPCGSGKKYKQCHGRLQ
Sequence of BsSecA intrinsic ATPase (P28366 whole entry): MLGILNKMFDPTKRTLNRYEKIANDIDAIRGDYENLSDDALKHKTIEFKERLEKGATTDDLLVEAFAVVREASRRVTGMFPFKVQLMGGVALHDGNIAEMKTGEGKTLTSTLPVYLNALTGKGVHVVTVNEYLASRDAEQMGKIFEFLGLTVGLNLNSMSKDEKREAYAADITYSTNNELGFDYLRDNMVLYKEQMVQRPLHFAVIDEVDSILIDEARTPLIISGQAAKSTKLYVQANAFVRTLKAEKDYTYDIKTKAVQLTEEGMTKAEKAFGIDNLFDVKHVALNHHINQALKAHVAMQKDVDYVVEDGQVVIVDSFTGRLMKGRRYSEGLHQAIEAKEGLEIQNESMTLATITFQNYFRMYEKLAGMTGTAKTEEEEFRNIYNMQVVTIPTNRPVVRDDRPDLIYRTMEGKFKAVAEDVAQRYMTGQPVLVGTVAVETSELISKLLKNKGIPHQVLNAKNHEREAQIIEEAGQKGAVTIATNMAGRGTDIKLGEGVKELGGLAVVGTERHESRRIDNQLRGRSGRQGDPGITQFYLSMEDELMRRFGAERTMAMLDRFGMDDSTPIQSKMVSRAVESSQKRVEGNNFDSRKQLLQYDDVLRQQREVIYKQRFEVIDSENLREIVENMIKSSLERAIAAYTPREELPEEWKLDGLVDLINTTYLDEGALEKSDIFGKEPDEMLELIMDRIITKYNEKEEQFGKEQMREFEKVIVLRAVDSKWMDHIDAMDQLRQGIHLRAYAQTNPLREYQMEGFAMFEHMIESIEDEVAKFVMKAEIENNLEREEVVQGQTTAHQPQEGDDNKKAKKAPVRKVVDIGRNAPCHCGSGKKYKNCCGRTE
Sequence of EcN68 SecA ATPase (P10408 1-610): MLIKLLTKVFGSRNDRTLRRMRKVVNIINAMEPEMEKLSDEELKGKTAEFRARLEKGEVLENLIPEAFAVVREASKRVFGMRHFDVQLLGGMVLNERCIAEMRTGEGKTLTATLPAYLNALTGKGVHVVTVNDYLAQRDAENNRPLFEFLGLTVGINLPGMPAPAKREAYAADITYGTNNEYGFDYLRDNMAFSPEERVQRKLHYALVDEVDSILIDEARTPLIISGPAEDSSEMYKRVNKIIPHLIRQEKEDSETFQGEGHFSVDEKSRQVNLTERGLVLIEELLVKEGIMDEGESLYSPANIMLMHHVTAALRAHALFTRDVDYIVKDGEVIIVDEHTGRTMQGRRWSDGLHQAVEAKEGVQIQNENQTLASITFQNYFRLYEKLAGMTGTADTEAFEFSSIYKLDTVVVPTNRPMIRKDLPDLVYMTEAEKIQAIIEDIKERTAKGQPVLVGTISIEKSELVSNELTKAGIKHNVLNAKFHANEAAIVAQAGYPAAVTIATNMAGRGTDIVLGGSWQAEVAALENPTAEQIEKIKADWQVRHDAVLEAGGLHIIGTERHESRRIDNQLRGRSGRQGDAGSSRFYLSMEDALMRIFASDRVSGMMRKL
Sequence of EcSecA membrane ATPase (P10408 whole entry): as the sequence (P10408 whole entry) above

Consider `[N-]=[N+]=[N-].[Na+]` [Sodium azide], for which the IC50 in [1] was 600 µM; in experiment [2], 5000 µM. The “Inhibition of the intrinsic ATPase of SecA” value on EcN68 SecA ATPase (at concentrations as high as 10 mM, cf. Table 1 EcN68) is listed as “not inhibited”.

As to `O=C1OC2(c3cc(I)c(O)c(I)c3Oc3c2cc(I)c(O)c3I)c2c(Cl)c(Cl)c(Cl)c(Cl)c21` [RB, Rose Bengal], the “Decrease of cell survival (CFU)” value with B. subtilis 168 [3] is recorded as roughly 8 log units; in the experiment with E. coli NR698 [6] it was “about 10 log units”. Also, the “Inhibition of growth in liquid culture” value with E. coli NR698 [4] is given as “completely inhibits”. The “Mode of inhibition against ATP” value in the experiment with SecA ATPase is given as “competitive inhibitors against ATP”. In addition, the IC50 at BsSecA intrinsic ATPase is 7 µM; at F1F0-ATPase it was roughly 10 µM; in experiment [7] it was 0.25 µM and ~0.25 µM. For the same compound, the “MIC, B. subtilis 168” value with B. subtilis 168 [5] was determined as 3.1 µM (≈ 3.02 µg/mL). Further, in the experiment on E. coli NR698 [8], the “MIC, E. coli NR698” value was found to be 3.1 µM (≈ 3.02 µg/mL). In the experiment on E. coli MC4100, the “MIC, E. coli MC4100” value was greater than 1000 µM.

Turning to `O.O=C([O-])c1ccccc1-c1c2cc(I)c(=O)c(I)c-2oc2c(I)c([O-])c(I)cc12.[Na+].[Na+]` [EB, Erythrosin B], the “Mode of inhibition against ATP” value in the experiment with SecA ATPase is given as “competitive inhibitors against ATP”. In addition, the IC50 at BsSecA intrinsic ATPase was 70 µM; at F1F0-ATPase it was roughly 30 µM; in [9], 10 µM; in [7], 4 µM; at EcSecA membrane ATPase it was 12 µM. In addition, the “MIC, B. subtilis 168” value in the experiment with B. subtilis 168 [5] is 250 to 500 µM. The “MIC, E. coli NR698” value against E. coli NR698 [8] lay in the range of 250 to 500 µM. The “MIC, E. coli MC4100” value against E. coli MC4100 is greater than 10000 µM.

As for Dinitrofluorescein [DN], in the experiment on B. subtilis 168 [5], the “MIC, B. subtilis 168” value was determined as 10000 µM. Further, the “MIC, E. coli NR698” value in the experiment with E. coli NR698 [8] is 10000 to 20000 µM.

The compound `O=C1OC2(c3ccccc31)c1cc(Br)c(O)c(Br)c1Oc1c2cc(Br)c(O)c1Br` [EY, Eosin Y] had an IC50 at EcN68 SecA ATPase of 25 µM. Besides, the MIC is 2500 µM (≈ 1620 µg/mL) in the experiment on B. subtilis 168 [5] (Bacillus subtilis, 168, read-out: MIC, B. subtilis 168) and 1000 to 2500 µM (≈ 648 to 1620 µg/mL) in the experiment on E. coli NR698 [8] (Escherichia coli, NR698, read-out: MIC, E. coli NR698).

On to `C/C=C/[C@H]1C(C)=C[C@H]2C[C@H](C)[C@H](O)C[C@H]2[C@]1(C)/C=C(C)/C=C/C(=O)O` [pannomycin], for which the “MIC, antibacterial activity” value in experiment [10] is “mM range”.

Take `O=C([O-])c1ccccc1-c1c2ccc(=O)c(I)c-2oc2c(I)c([O-])ccc12.[Na+].[Na+]` [DI, Diiodofluorescein]: the “MIC, B. subtilis 168” value in the experiment with B. subtilis 168 [5] was 1000 µM. Further, the “MIC, E. coli MC4100” value in the experiment with E. coli MC4100 was greater than 3000 µM.

One may read the IC50 as the concentration needed to halve the response being measured. By MIC is commonly meant the lowest concentration found to suppress growth.
